Source: ChEMBL document CHEMBL1128546 (J Med Chem, 1995)

Assays:
Oryctolagus cuniculus [1] = organism: Oryctolagus cuniculus; experiment: The compound was tested for functional activity by measuring the contraction of saphenous vein from New Zealand white rabbit
[2] = molecular target: 5-hydroxytryptamine receptor 1D (Homo sapiens, UniProt P28221); experiment: Binding affinity to recombinant human 5-hydroxytryptamine 1D receptor alpha
Procedure, shortened: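 Binding to the cloned human receptor subtype. Values are Ki, given as the mean of one or two independent experiments, each run in duplicate.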

Oryctolagus cuniculus [3] = organism: Oryctolagus cuniculus; experiment: Maximum vein contraction obtained relative to 5-hydroxytryptamine; assay type: functional

Sequence of 5-hydroxytryptamine receptor 1D (P28221 whole entry): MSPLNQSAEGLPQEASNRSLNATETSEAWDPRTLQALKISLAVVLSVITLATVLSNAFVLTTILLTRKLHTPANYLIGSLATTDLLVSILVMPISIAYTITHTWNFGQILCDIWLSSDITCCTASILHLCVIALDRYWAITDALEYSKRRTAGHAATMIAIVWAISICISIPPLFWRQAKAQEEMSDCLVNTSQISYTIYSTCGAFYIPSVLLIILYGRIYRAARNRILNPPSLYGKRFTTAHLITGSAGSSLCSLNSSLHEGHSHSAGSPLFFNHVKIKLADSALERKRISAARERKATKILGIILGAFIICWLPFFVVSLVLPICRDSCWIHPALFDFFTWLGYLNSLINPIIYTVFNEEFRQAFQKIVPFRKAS

SMILES	pD2 (Oryctolagus cuniculus [1])	Ki [2] [nM]	Rel max (Oryctolagus cuniculus [3])
NCCc1c[nH]c2ccc(OCCCCC(=O)N3CCN(c4ccc(N)cc4)CC3)cc12	7.05	1.4	0.73
CS(=O)(=O)NCc1ccc(N2CCN(C(=O)COc3ccc4[nH]cc(CCN)c4c3)CC2)cc1	6.92	1	0.88
N#Cc1ccccc1N1CCN(C(=O)COc2ccc3[nH]cc(CCN)c3c2)CC1	7.42	0.92	1.22
Cc1ccccc1N1CCN(C(=O)COc2ccc3[nH]cc(CCN)c3c2)CC1	5.86		1.01
NCCc1c[nH]c2ccc(OCCCC(=O)N3CCN(c4ccc([N+](=O)[O-])cc4)CC3)cc12	6.91	1.2	1.06
CN(C)S(=O)(=O)Nc1ccc(N2CCN(C(=O)COc3ccc4[nH]cc(CCN)c4c3)CC2)cc1.Cl.O	7.2	0.26	0.96
CS(=O)(=O)NCc1ccccc1N1CCN(C(=O)COc2ccc3[nH]cc(CCN)c3c2)CC1	6	1.8	0.93
NCCc1c[nH]c2ccc(OCCCCCC(=O)N3CCN(c4ccc(N)cc4)CC3)cc12	8.09	0.38	0.79
NCCc1c[nH]c2ccc(OCCCCCC(=O)N3CCN(c4ccc([N+](=O)[O-])cc4)CC3)cc12	7	0.34	0.73
NCCc1c[nH]c2ccc(OCC(=O)N3CCN(c4ccc(CN)cc4)CC3)cc12	6.8	0.93	0.92
CS(=O)(=O)Nc1ccc(N2CCN(C(=O)COc3ccc4[nH]cc(CCN)c4c3)CC2)cc1	7.62	0.56	1.21
CNS(=O)(=O)Cc1ccc2[nH]cc(CCN(C)C)c2c1	5.75		1.26
NCCc1c[nH]c2ccc(OCCCCC(=O)N3CCN(c4ccc([N+](=O)[O-])cc4)CC3)cc12	6.74	2.5	0.71
CS(=O)(=O)Nc1ccc(N2CCN(C(=O)CCCCCOc3ccc4[nH]cc(CCN)c4c3)CC2)cc1	8.33		1.05
CC(=O)Nc1ccc(N2CCN(C(=O)COc3ccc4[nH]cc(CCN)c4c3)CC2)cc1	6.67		1.01
NCCc1c[nH]c2ccc(OCC(=O)N3CCN(c4ccccc4CN)CC3)cc12	6.52	6.9	0.9
NCCc1c[nH]c2ccc(OCC(=O)N3CCN(c4ccccc4[N+](=O)[O-])CC3)cc12	6.33	0.58	0.87
NCCc1c[nH]c2ccc(OCC(=O)N3CCN(c4ccc(N)cc4)CC3)cc12	6.88	2.92	0.83
NCCc1c[nH]c2ccc(OCC(=O)N3CCN(c4ccc(NC(=O)c5ccccc5)cc4)CC3)cc12	7.31	1.7	0.9
NCCc1c[nH]c2ccc(OCC(=O)N3CCN(c4ccc([N+](=O)[O-])cc4)CC3)cc12	6.12	0.42	0.52
NCCc1c[nH]c2ccc(OCC(=O)N3CCN(c4ccccc4)CC3)cc12	7.63	1.2	0.68
CN(C)CCc1c[nH]c2ccc(Cn3cncn3)cc12 [RIZATRIPTAN]	6.15		1.42
NCCc1c[nH]c2ccc(O)cc12 [SEROTONIN]			1
CN(C)CCc1c[nH]c2ccc(C[C@H]3COC(=O)N3)cc12 [ZOLMITRIPTAN]	6.13	0.92	1.48
